According to ChEMBL document CHEMBL1146022, “Replacement of the metabolically labile methyl esters in the alkenyldiarylmethane series of non-nucleoside reverse transcriptase inhibitors with isoxazolone, isoxazole, oxazolone, or cyano substituents” (J Med Chem, 2006):

How the values were obtained:
MT4 = assay: Cytotoxicity against mock-infected MT4 cells; type: functional; settings: Homo sapiens
[1] = system: Human immunodeficiency virus 1; assay: Antiviral activity against HIV1 3B in MT4 cells by MTT assay; type: functional, organism-based; settings: Human immunodeficiency virus 1, 3B
Outline: (§1)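 MT-4 cells infected with HIV-1 IIIB or HIV-2 ROD; protection from virus-induced cytopathicity read by MTT assay. EC50 taken as the concentration giving 50% inhibition of cytopathicity.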

CEM-SS = assay: Cytotoxicity against mock-infected CEM-SS cells; type: functional; settings: Homo sapiens
[2] = Half life in rat plasma; type: ADME
Outline: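 In vitro hydrolytic stability in rat plasma, with 1,1-diphenylethylene or benzophenone as internal standard. Half-life reported in minutes with SD.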

[3] = system: Human immunodeficiency virus 1; assay: Antiviral activity against HIV1 RF in CEM-SS cells by MTS cytoprotection assay; type: functional, organism-based; settings: Human immunodeficiency virus 1, RF
Outline: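 CEM-SS cells infected with HIV-1 RF; cytoprotection against viral cytopathic effect read by MTS assay. EC50 taken as the concentration giving 50% inhibition of cytopathicity.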

[4] = target: Human immunodeficiency virus type 1 reverse transcriptase (Human immunodeficiency virus 1, UniProt Q72547); assay: Inhibition of recombinant HIV1 reverse transcriptase measured as inhibition of incorporation of [32P]GTP in rCDG primer; type: functional
Outline: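 Purified recombinant HIV-1 RT p66/p51 heterodimer. Polymerase activity followed as [32P]GTP incorporation on poly(rC)/oligo(dG) homopolymer template-primer. IC50 taken from inhibition of incorporation.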

[5] = system: Human immunodeficiency virus 2; assay: Antiviral activity against HIV2 ROD in MT4 cells by MTT assay; type: functional, organism-based; settings: Human immunodeficiency virus 2, ROD; outline: as §1

Row | half-life [2] [min] | IC50 [4] [µM] | Compound | CC50 (MT4) [µM] | EC50 [1] [µM] | CC50 (CEM-SS) [µM] | EC50 [3] [µM] | EC50 [5] [µM]
1 | 1.85 | 2 | COC(=O)CCC/C=C(\c1cc(C)c(OC)c(C(=O)OC)c1)c1cc(C)c2on(C)c(=O)c2c1 | 27.1 | 3.1 | > 5 | 1.1 | > 27.1
2 |  | 0.02 | COC(=O)CCC/C=C(/c1cc(C)c(OC)c(C(=O)OC)c1)c1cc(C)c2oc(=O)n(C)c2c1 |  | 0.09 |  | 0.03 | 
3 | 0.46 | 49.2 | COC(=O)CCC/C=C(/c1cc(C)c2on(C)c(=O)c2c1)c1cc(C)c2oc(=O)n(C)c2c1 | 36.5 | 4.49 | 11.1 | 1.79 | > 36.5
4 | 22.1 | 9.86 | COC(=O)c1cc(/C(=C\CCN2CCOC2=O)c2cc(C)c3on(C)c(=O)c3c2)cc(C)c1OC |  |  | 16.3 | 2.7 | 

Continued, compound first:

Row | Compound | half-life [2] [min] | IC50 [4] [µM] | CC50 (MT4) [µM] | EC50 [1] [µM] | CC50 (CEM-SS) [µM] | EC50 [3] [µM] | EC50 [5] [µM]
5 | COC(=O)CCC/C=C(\c1cccc(C#N)c1)c1cc(C)c(OC)c(C(=O)OC)c1 | 1.32 | 0.54 | 10.6 | 0.47 | 10.9 | 0.46 | > 10.6
6 | COC(=O)CCCC=C(c1cccc(C#N)c1)c1cc(C)c2oc(=O)n(C)c2c1 | 1.18 | 26.4 | 54.2 | > 54.2 | 12.9 | > 100 | > 54.2
7 | COC(=O)CCCC=C(c1cccc(C#N)c1)c1cc(C)c2on(C)c(=O)c2c1 |  | 49.6 |  |  | 14 | > 100 | 
8 | COC(=O)CCC/C=C(/c1ccc(C#N)cc1)c1cc(C)c2oc(=O)n(C)c2c1 |  | 1.2 | 51 | 1.49 | 21.9 | 0.59 | > 51
9 | COC(=O)CCC/C=C(/c1cccc(C#N)c1)c1cc(C)c2oc(=O)n(C)c2c1 |  | 2.8 |  |  | 11.5 | 1.73 | 
10 | COc1noc2c(C)cc(/C(=C\CCN3CCOC3=O)c3cc(C)c4on(C)c(=O)c4c3)cc12 | > 1440 | 7.6 | 1.12 | > 1.12 | 1.54 | > 9.91 | > 1.12
